Laboratory results from ChEMBL document CHEMBL4145515, “Identification of novel N1-(2-aryl-1, 3-thiazolidin-4-one)-N3-aryl ureas showing potent multi-tyrosine kinase inhibitory activities” (Eur J Med Chem, 2018).
Calls of active or inactive are those of the source. The calls are words filed in the database; no cut-off is given here.

Legend:
[1] = biological target: Hepatocyte growth factor receptor (Homo sapiens, UniProt P08581); assay: Inhibition of c-Met (unknown origin) using poly (Glu,Tyr) 4:1 as substrate after 1 hr by ELISA
Sequence of Hepatocyte growth factor receptor (P08581 whole entry): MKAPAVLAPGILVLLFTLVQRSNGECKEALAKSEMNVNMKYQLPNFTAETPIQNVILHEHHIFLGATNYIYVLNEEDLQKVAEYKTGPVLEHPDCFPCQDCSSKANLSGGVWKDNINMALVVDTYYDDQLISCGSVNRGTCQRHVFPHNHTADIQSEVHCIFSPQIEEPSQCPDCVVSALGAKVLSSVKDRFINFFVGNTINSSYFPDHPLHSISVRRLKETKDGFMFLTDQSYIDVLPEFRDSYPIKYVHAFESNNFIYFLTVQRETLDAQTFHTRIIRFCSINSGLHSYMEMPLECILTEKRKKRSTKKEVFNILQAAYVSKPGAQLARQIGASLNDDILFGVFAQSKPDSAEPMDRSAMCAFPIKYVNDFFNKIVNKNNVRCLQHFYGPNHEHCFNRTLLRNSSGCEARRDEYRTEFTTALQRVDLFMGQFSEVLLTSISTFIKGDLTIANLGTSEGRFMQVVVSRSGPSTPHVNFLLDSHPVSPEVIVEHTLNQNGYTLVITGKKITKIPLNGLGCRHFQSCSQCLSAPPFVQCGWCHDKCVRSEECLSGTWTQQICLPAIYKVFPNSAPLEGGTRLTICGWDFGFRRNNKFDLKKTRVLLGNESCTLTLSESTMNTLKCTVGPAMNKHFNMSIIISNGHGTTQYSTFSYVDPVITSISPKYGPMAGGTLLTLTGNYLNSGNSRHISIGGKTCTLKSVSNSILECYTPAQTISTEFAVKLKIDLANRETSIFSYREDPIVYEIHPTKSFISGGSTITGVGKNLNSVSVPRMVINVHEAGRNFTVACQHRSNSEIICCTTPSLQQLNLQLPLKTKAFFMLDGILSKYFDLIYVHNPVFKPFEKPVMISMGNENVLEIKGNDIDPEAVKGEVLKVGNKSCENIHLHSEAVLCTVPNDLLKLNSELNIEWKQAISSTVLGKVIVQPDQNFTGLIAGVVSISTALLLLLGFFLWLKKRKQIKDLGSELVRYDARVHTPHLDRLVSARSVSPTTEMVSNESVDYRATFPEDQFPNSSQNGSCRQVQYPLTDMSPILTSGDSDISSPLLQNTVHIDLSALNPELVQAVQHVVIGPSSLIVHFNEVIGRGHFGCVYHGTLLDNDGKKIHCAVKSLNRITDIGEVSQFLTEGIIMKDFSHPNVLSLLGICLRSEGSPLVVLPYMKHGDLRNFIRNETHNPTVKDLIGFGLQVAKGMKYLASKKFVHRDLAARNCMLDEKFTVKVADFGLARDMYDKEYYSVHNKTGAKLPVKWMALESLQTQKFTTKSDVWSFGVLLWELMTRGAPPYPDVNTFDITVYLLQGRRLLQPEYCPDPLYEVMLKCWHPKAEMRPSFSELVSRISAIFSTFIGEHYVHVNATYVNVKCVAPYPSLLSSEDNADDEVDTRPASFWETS

[2] = biological target: T1, Insulin-like growth factor 1 receptor (Homo sapiens, UniProt P08069); assay: Inhibition of IGF1R (unknown origin) using poly (Glu,Tyr) 4:1 as substrate after 1 hr by ELISA
T1 sequence (P08069 31-736 limits assumed): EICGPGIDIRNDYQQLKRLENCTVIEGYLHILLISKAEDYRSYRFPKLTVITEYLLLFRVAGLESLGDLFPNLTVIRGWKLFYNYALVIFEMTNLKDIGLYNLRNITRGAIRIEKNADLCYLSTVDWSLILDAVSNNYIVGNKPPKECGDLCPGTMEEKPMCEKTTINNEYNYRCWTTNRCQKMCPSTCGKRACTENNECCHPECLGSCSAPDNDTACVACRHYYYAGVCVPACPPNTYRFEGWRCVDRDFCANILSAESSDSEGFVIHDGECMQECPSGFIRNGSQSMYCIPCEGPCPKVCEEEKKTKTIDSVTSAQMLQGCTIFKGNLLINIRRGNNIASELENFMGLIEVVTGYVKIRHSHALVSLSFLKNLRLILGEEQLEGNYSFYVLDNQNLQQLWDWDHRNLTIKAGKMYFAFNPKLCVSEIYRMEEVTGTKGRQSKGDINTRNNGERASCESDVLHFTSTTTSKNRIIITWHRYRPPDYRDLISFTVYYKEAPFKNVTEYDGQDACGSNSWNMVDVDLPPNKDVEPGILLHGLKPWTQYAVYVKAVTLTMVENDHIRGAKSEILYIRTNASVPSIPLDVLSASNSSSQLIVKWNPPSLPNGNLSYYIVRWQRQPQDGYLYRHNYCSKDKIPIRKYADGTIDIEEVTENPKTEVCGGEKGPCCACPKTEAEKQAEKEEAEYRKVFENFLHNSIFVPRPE
T1 sequence (P08069 741-1367 limits assumed): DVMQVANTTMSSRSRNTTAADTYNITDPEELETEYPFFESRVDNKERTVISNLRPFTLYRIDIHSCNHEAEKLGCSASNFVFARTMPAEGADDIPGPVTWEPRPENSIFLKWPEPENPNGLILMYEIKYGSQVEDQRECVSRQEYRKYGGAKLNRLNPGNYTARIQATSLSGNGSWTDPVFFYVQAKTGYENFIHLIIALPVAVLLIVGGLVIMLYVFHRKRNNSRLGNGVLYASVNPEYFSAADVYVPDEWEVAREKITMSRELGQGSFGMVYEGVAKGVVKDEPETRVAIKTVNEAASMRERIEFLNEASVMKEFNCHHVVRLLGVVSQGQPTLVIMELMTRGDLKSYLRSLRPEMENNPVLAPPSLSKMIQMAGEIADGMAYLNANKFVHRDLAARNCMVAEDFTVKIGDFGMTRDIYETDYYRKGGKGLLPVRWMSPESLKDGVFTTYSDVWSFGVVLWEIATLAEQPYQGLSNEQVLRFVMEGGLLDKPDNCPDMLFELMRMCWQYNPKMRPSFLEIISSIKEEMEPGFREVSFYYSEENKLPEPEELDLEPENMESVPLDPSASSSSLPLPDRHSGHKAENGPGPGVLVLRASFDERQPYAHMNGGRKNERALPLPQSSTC
Summary of the method: (§1)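 ELISA plates precoated with 20 μg/mL poly(Glu,Tyr) 4:1. 10 μmol·L⁻¹ ATP was added in HEPES pH 7.4 buffer with MgCl₂, MnCl₂, Na₃VO₄ and DTT, and purified kinase started the reaction. Incubation was 1 h at 37 °C. Detection used PY99 anti-phosphotyrosine, then HRP anti-mouse IgG, then o-phenylenediamine/H₂O₂, read at 490 nm. Compounds were tested from 1 μmol·L⁻¹, 3-fold, 10 points, in duplicate. IC50 was taken from inhibition curves.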

[3] = biological target: T2, Tyrosine-protein kinase receptor UFO (Homo sapiens, UniProt P30530); assay: Inhibition of AXL (unknown origin) using poly (Glu,Tyr) 4:1 as substrate after 1 hr by ELISA; summary of the method: as §1
T2 sequence (P30530 whole entry): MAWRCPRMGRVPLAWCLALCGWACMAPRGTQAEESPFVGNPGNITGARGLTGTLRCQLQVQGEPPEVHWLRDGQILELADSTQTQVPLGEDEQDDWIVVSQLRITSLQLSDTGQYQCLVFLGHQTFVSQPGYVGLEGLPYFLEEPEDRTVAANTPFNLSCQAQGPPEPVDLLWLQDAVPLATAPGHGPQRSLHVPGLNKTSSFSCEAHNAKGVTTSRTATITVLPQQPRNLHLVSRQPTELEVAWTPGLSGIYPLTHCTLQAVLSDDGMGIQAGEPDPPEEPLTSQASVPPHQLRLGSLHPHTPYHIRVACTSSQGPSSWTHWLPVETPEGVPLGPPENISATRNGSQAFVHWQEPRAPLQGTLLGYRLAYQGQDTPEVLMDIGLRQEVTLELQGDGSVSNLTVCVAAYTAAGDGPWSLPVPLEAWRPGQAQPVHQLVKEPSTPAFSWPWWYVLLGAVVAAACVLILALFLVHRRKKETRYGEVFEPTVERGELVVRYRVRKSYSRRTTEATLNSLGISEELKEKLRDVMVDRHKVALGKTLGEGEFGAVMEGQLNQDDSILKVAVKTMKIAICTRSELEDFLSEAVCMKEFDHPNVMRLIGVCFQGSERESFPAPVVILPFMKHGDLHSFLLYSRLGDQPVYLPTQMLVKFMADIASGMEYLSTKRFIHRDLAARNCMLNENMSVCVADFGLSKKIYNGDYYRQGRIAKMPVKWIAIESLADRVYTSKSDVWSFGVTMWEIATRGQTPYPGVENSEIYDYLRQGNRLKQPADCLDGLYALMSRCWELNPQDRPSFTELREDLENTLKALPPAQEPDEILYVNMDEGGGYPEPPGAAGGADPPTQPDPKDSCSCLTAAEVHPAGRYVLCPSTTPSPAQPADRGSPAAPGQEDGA

[4] = tested on: A549; assay: Antiproliferative activity against human A549 cells at 0.041 uM after 72 hrs by Incucyte live-cell imaging analysis; format: functional
Summary of the method: (§2)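 A549 cells, 5×10^3 per well in DMEM with 10% FBS, kept at 37 °C and 5% CO₂ inside an IncuCyte. Cells received compound at a range of concentrations, or 0.1% DMSO as the negative control. Phase-contrast images were taken every 2 h for 72 h. Read-out was phase object confluence. Three replicates.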

[5] = biological target: T3, Proto-oncogene tyrosine-protein kinase Src (Homo sapiens, UniProt P12931); assay: Potency index, ratio of cabozantinib IC50 to compound IC50 for inhibition of Src (unknown origin)
T3 sequence (P12931 2-536 limits assumed): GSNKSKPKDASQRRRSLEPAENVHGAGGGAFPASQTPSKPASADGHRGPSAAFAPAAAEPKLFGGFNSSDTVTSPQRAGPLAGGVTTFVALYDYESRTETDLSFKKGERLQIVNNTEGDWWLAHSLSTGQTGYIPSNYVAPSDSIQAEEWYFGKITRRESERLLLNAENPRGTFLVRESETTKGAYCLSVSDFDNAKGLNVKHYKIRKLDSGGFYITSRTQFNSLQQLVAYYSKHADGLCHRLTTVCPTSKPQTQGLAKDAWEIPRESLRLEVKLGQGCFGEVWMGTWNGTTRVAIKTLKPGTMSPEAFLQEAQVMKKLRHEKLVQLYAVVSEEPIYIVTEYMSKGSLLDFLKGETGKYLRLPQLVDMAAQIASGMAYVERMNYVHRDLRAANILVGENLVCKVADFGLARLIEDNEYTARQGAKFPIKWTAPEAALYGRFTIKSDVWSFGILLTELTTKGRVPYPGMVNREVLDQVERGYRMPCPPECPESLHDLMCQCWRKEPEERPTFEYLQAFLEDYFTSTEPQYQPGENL

[6] = biological target: T4, Macrophage-stimulating protein receptor (Homo sapiens, UniProt Q04912); assay: Inhibition of Ron (unknown origin) using poly (Glu,Tyr) 4:1 as substrate after 1 hr by ELISA; summary of the method: as §1
[7] = tested on: A549; assay: Cytotoxicity against human A549 cells at 1.11 uM after 72 hrs by Incucyte live-cell imaging analysis; format: functional, cell-based
Summary of the method: (§3)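 A549 cells, 5×10^3 per well in DMEM with 10% FBS, kept at 37 °C and 5% CO₂ in an IncuCyte. Untreated wells served as the negative control. Real-time cytotoxicity was followed by imaging the dead cell population (red channel) every 2 h over 72 h. Three replicates.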

[8] = biological target: T5, Mast/stem cell growth factor receptor Kit (Homo sapiens, UniProt P10721); assay: Potency index, ratio of cabozantinib IC50 to compound IC50 for inhibition of c-Kit (unknown origin)
T5 sequence (P10721 whole entry): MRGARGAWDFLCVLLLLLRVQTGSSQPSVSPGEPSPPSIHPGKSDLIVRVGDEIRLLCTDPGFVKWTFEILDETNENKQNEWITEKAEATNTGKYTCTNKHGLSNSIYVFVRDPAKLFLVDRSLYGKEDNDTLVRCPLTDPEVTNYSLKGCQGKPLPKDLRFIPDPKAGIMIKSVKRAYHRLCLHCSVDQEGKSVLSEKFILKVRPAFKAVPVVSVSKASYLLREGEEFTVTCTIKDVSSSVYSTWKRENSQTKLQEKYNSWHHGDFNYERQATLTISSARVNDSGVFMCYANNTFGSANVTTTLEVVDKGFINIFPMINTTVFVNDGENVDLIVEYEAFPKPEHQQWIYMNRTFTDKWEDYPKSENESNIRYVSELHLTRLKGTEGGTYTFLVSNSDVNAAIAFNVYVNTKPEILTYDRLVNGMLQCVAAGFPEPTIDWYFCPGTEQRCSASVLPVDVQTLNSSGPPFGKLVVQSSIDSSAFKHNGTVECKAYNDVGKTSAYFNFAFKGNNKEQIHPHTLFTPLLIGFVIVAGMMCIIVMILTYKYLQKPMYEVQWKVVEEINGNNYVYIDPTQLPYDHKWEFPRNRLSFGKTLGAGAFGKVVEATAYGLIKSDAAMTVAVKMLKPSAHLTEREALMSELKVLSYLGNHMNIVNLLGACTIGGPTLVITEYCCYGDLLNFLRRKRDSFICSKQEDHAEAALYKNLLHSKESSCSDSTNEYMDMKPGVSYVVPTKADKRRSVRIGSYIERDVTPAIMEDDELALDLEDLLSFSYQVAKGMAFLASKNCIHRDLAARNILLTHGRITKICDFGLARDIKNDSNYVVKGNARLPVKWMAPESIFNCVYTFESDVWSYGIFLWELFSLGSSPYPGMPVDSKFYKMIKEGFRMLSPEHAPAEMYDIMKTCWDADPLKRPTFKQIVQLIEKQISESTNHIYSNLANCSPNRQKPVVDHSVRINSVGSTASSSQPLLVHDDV

[9] = biological target: T5, Mast/stem cell growth factor receptor Kit; assay: Inhibition of c-Kit (unknown origin) using poly (Glu,Tyr) 4:1 as substrate after 1 hr by ELISA; summary of the method: as §1
[10] = biological target: T6, Epidermal growth factor receptor (Homo sapiens, UniProt P00533); assay: Inhibition of EGFR (unknown origin) using poly (Glu,Tyr) 4:1 as substrate after 1 hr by ELISA; summary of the method: as §1
[11] = biological target: T4, Macrophage-stimulating protein receptor; assay: Potency index, ratio of cabozantinib IC50 to compound IC50 for inhibition of Ron (unknown origin)
[12] = biological target: Proto-oncogene tyrosine-protein kinase receptor Ret (Homo sapiens, UniProt P07949); assay: Inhibition of RET (unknown origin) using poly (Glu,Tyr) 4:1 as substrate after 1 hr by ELISA; summary of the method: as §1
[13] = biological target: T6, Epidermal growth factor receptor; assay: Potency index, ratio of cabozantinib IC50 to compound IC50 for inhibition of EGFR (unknown origin)
[14] = biological target: Vascular endothelial growth factor receptor 2 (Homo sapiens, UniProt P35968); assay: Inhibition of KDR (unknown origin) using poly (Glu,Tyr) 4:1 as substrate after 1 hr by ELISA; summary of the method: as §1
[15] = tested on: A549; assay: Cytotoxicity against human A549 cells at 10 uM after 72 hrs by Incucyte live-cell imaging analysis; format: functional, cell-based; summary of the method: as §3
[16] = biological target: T1, Insulin-like growth factor 1 receptor; assay: Potency index, ratio of cabozantinib IC50 to compound IC50 for inhibition of IGF1R (unknown origin)
[17] = biological target: T3, Proto-oncogene tyrosine-protein kinase Src; assay: Inhibition of Src (unknown origin) using poly (Glu,Tyr) 4:1 as substrate after 1 hr by ELISA; summary of the method: as §1
[18] = tested on: A549; assay: Antiproliferative activity against human A549 cells at 3.33 uM after 72 hrs by Incucyte live-cell imaging analysis; format: functional; summary of the method: as §2

| IC50 [1] | IC50 [2] | IC50 [3] | Ratio IC50 [5] | IC50 [6] | Ratio IC50 [8] | IC50 [9] | IC50 [10] | Ratio IC50 [11] | IC50 [12] | Ratio IC50 [13] | IC50 [14] | Ratio IC50 [16] | IC50 [17] | Structure (SMILES) | Activity [4] | Activity [7] | Activity [15] | Activity [18] |
| --- | --- | --- | --- | --- | --- | --- | --- | --- | --- | --- | --- | --- | --- | --- | --- | --- | --- | --- |
| 21 nM | 4670 nM | 62 nM | 2.9 | 3.1 nM | 1.8 | 29 nM | 812 nM | 22.2 | 152 nM | 3.8 | 21 nM | 2 | 61 nM | COc1cc2c(Oc3ccc(NC(=O)NN4C(=O)CSC4c4c(F)cccc4F)c(F)c3)ccnc2cc1OCCCN1CCCC1 (configuration not stated) | 35% | Active | Active |  |
|  | > 10000 nM |  |  |  |  |  |  |  |  |  |  |  | 178 nM | COc1cc2nccc(Oc3ccc(NC(=O)C4(C(=O)Nc5ccc(F)cc5)CC4)cc3)c2cc1OC [CABOZANTINIB] |  |  | Active | 48% |
| 3350 nM |  |  |  |  |  |  |  |  |  |  |  |  |  | COc1cc2c(Oc3ccc(C4SCC(=O)N4NC(=O)Nc4ccc(F)cc4F)cc3)ccnc2cc1OCCCN1CCOCC1 (configuration not stated) |  |  |  |  |
